In ChEMBL document CHEMBL5370658, “Development of First-in-Class Dual Sirt2/HDAC6 Inhibitors as Molecular Tools for Dual Inhibition of Tubulin Deacetylation” (J Med Chem, 2023):
The source made the active and inactive calls. No cut-off for these calls is given here.

Legend:
[1] = Cytotoxicity against human W1 Ovarian cancer cells assessed as inhibition of cell growth at 50 uM incubated for 72 hrs by MTT assay relative to control; format: functional
PC-3M-luc = details: Homo sapiens, dose 20.0 µM, time 5.0 hrs
MCF7 = assay: Cytotoxicity against human MCF7 cells assessed as inhibition of cell growth at 50 uM incubated for 72 hrs by MTT assay relative to control; format: functional
[2] = Cytotoxicity against human PC-3M-luc cells assessed as inhibition of cell growth at 50 uM incubated for 72 hrs by MTS assay relative to control; format: functional
HGC-27 = assay: Cytotoxicity against human HGC-27 cells assessed as inhibition of cell growth at 50 uM incubated for 72 hrs by MTS assay relative to control; format: functional
[3] = biological target: T1, NAD-dependent protein deacetylase sirtuin-3, mitochondrial (Homo sapiens, UniProt Q9NTG7); assay: Inhibition of recombinant human Sirt3 (118 to 395 residues) expressed in Escherichia coli BL21 Star (DE3) using ZMAL as substrate incubated for 4 hrs in presence of NAD+ by trypsin based fluorescence analysis
T1 sequence (Q9NTG7 whole entry): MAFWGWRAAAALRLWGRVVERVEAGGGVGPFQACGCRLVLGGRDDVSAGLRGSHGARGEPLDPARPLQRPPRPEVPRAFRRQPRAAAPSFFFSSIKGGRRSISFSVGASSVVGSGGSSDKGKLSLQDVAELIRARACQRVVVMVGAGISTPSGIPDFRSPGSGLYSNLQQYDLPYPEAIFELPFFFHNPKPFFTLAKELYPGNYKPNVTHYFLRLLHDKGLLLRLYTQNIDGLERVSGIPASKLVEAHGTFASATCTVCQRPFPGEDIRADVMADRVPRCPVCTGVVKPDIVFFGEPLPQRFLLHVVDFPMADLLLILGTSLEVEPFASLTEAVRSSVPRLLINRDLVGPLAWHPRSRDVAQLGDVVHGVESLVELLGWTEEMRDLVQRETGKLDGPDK
Summary of the method: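 Human Sirt1 (134–747) or Sirt3 (118–395) expressed in E. coli, purified by Strep-Tactin and size exclusion. Assay with ZMAL (10.5 µM final) in Tris buffer pH 8.0, 5% DMSO, at 37 °C. Started with NAD+ (500 µM final). Conversion set to 15–30%.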

[4] = biological target: T2, NAD-dependent protein deacetylase sirtuin-2 (Homo sapiens) (UniProt Q8IXJ6); assay: Inhibition of recombinant human Sirt2 (56 to 356 residues) expressed in Escherichia coli BL21 Star (DE3) mediated demyristoylation activity using ZMML as substrate at 10 uM incubated for 4 hrs in presence of NAD+ by trypsin based fluorescence analysis relative to control
T2 sequence (whole entry): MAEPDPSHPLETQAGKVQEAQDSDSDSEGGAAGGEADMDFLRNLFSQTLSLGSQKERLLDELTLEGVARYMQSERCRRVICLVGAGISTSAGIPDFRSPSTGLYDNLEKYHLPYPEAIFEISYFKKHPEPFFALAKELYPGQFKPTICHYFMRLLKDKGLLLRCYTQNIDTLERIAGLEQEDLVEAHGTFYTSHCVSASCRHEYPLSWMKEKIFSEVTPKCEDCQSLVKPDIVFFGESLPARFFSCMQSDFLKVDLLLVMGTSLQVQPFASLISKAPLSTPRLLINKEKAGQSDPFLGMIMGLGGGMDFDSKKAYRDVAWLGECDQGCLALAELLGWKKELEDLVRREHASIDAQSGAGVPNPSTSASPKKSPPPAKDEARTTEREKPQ

In the case of `Cc1cc(C)nc(SCC(=O)Nc2ncc(Cc3cccc(OCc4cn(CCOCCOCCOCCOCCOCCOCCOCCOCCOCCOCCC(=O)Nc5ccc(C(=O)NCc6ccc(C(=O)NO)cc6)cc5)nn4)c3)s2)n1`, the inhibition at 50 µM [1] is reported as under 20%, the inhibition (PC-3M-luc) is reported as “Active” and the inhibition at 50 µM (MCF7) is reported as under 20%. It also gave an inhibition at 50 µM [2] of under 20% and an inhibition at 50 µM (HGC-27) of under 20%.
`Cc1cc(C)nc(SCC(=O)Nc2ncc(Cc3cccc(OCc4cn(Cc5ccccc5)nn4)c3)s2)n1` gave an inhibition at 50 µM [2] of under 20%.
With `Cc1cc(C)nc(SCC(=O)Nc2ncc(Cc3cccc(OCc4cn(CCOCCOCCOCCOCCC(=O)Nc5ccc(C(=O)NCCCCCCC(=O)NO)cc5)nn4)c3)s2)n1` the inhibition at 50 µM [1] was under 20%, the inhibition (PC-3M-luc) was “Active” and the inhibition at 50 µM (MCF7) was under 20%. It also gave an inhibition at 50 µM [2] of under 20%.
Compound `COCCn1cc(COc2cccc(Cc3cnc(NC(=O)CSc4nc(C)cc(C)n4)s3)c2)nn1` has an IC50 [3] of over 100 µM.
Compound `O=C(CCCCCCC(=O)Nc1ccccc1)NO` has an inhibition [4] of 18%.
For `Cc1cc(C)nc(SCC(=O)Nc2ncc(Cc3cccc(OCc4cn(CCOCCOCCOCCOCCC(=O)Nc5ccc(C(=O)NCc6ccc(C(=O)NO)cc6)cc5)nn4)c3)s2)n1`, the inhibition at 50 µM [1] was under 20%, the inhibition (PC-3M-luc) was “Active” and the inhibition at 50 µM (MCF7) was under 20%. For the same compound, the inhibition at 50 µM [2] was under 20% and the inhibition at 50 µM (HGC-27) was under 20%.
